According to the M2OR odorant receptor database:

Legend:
Settings in all cases: stereoisomer not certain
[1] = target: T1, UniProt Q8VGX8
T1 sequence (whole entry): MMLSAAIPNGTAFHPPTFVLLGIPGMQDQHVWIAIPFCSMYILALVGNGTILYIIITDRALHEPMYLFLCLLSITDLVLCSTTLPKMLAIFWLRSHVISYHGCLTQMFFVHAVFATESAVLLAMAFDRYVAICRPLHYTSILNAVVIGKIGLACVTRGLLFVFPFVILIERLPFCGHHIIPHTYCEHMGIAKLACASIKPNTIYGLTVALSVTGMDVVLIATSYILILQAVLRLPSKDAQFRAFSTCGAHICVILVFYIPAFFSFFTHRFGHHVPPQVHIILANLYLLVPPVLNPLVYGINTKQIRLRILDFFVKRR
In short: (§1)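 Each receptor–molecule pair is labelled responsive or non-responsive (inactive) according to whether the original authors judged the measured signal statistically different from baseline. The data were taken from the main text and supplementary material of published papers and checked for typos and inconsistencies. Assay methods differed by source, with transient luciferase assays in mammalian cell lines being common.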

[2] = target: T2, UniProt Q8VGY6
T2 sequence (whole entry): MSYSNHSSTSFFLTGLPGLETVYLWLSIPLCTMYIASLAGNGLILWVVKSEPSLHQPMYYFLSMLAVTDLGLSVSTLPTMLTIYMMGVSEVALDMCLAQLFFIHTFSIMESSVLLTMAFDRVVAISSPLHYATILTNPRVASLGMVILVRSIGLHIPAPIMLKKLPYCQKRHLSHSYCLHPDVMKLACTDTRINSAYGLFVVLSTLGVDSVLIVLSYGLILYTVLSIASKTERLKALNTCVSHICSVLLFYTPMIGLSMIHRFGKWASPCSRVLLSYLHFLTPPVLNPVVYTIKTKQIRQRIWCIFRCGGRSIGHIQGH
In short: as §1

[3] = target: T3, UniProt Q8VGZ2
T3 sequence (whole entry): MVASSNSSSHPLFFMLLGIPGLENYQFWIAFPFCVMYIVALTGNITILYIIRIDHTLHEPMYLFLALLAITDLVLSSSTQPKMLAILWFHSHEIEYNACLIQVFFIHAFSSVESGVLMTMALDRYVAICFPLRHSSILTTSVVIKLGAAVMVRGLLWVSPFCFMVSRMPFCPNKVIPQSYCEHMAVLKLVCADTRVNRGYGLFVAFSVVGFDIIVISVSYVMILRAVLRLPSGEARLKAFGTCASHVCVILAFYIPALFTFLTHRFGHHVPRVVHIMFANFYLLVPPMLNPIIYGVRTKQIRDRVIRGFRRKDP
In short: as §1

[4] = target: T4, UniProt Q8VGZ7
T4 sequence (whole entry): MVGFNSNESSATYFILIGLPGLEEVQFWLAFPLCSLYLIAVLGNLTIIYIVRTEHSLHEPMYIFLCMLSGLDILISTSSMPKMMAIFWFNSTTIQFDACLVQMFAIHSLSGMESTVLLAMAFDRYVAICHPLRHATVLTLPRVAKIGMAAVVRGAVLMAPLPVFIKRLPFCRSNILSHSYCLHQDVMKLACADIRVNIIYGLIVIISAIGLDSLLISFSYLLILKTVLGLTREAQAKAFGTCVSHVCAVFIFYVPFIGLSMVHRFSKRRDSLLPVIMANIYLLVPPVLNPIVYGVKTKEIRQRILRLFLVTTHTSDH
In short: as §1

[5] = target: T5, UniProt Q8VH10
T5 sequence (whole entry): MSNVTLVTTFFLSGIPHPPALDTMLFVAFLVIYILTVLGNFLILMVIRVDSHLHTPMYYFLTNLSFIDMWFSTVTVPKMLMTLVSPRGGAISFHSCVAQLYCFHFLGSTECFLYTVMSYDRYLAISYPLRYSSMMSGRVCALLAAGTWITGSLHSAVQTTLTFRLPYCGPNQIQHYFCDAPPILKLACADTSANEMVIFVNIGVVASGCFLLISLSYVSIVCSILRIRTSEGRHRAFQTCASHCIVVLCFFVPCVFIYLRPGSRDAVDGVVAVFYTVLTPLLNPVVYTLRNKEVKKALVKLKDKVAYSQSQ
In short: as §1

[6] = target: T6, UniProt Q8VH20
T6 sequence (whole entry): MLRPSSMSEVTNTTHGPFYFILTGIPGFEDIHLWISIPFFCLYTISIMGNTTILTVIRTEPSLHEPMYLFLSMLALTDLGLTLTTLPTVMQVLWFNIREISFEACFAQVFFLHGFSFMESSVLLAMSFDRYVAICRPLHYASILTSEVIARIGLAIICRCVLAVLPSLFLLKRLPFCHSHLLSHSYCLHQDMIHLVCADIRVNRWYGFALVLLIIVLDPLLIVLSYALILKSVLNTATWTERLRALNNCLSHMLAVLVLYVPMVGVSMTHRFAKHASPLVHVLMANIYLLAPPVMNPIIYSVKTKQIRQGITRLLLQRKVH
In short: as §1

[7] = target: T7, UniProt Q9EPN9
T7 sequence (whole entry): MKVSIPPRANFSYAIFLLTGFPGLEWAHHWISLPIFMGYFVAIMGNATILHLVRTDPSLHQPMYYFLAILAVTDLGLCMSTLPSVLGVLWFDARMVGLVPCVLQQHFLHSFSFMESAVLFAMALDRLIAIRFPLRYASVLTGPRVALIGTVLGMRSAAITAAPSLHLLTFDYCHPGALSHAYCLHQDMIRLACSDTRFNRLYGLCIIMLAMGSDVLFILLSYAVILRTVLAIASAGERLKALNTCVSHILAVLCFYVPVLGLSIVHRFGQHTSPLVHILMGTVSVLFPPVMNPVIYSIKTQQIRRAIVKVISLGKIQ
In short: as §1

[8] = target: UniProt Q9R0K2
UniProt Q9R0K2, sequence (Q9R0K2 as listed by the source): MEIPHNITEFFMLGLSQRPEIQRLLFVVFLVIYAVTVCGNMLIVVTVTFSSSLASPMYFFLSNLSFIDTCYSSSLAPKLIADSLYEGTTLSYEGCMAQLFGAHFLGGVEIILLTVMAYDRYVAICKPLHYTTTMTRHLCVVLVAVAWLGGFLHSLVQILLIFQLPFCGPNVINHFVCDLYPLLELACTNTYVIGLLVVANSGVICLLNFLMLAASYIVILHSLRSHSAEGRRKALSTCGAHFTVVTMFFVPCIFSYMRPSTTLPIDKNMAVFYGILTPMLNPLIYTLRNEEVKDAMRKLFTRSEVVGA
In short: as §1

[9] = target: T8, UniProt Q9WU86
T8 sequence (whole entry): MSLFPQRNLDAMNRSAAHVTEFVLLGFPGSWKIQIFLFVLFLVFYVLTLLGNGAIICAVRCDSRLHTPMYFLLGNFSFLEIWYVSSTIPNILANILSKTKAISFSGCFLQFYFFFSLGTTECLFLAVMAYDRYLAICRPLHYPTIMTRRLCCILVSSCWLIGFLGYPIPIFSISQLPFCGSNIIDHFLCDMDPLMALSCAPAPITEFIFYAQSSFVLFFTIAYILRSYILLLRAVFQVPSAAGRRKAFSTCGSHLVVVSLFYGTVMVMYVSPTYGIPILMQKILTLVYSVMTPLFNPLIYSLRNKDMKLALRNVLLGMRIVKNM
In short: as §1

[10] = target: T9, UniProt Q8VH18
T9 sequence (whole entry): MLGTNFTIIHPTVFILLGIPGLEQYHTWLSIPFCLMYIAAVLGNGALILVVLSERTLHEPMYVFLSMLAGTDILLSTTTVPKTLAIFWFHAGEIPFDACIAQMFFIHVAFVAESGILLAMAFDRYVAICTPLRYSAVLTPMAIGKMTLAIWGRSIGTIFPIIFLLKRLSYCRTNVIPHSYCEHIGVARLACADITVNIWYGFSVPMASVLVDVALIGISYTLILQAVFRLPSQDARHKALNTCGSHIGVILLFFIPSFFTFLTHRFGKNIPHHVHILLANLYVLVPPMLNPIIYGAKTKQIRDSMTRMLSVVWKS
In short: as §1

[11] = target: T10, UniProt Q924X8
T10 sequence (whole entry): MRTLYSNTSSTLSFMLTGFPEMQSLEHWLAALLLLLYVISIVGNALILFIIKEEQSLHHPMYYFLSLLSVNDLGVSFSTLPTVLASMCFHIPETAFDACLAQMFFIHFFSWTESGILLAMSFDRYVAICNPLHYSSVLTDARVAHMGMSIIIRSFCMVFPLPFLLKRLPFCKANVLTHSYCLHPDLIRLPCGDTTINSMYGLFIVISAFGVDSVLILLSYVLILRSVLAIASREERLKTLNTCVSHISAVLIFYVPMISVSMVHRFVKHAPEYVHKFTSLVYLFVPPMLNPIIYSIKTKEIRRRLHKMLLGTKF
In short: as §1

[12] = target: T11, UniProt Q99NH4
T11 sequence (whole entry): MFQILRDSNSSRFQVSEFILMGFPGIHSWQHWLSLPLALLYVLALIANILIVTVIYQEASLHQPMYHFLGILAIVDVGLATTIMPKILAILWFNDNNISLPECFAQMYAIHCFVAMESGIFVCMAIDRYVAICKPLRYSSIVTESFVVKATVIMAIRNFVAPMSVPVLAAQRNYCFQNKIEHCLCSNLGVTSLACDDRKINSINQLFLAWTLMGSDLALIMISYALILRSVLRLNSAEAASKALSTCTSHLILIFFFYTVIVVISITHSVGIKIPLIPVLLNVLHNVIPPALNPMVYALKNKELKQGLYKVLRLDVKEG
In short: as §1

[13] = target: T12, UniProt Q9WU94
T12 sequence (whole entry): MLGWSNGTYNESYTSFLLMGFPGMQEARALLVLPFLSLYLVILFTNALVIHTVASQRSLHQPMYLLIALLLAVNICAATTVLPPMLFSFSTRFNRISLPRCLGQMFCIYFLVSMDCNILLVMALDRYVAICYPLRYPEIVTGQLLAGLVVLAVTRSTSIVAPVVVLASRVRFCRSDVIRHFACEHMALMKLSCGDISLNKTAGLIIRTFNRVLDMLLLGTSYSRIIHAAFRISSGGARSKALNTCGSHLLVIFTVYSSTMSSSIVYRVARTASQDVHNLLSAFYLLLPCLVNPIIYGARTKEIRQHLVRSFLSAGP
In short: as §1

[14] = target: T13, UniProt Q9WVD7
T13 sequence (whole entry): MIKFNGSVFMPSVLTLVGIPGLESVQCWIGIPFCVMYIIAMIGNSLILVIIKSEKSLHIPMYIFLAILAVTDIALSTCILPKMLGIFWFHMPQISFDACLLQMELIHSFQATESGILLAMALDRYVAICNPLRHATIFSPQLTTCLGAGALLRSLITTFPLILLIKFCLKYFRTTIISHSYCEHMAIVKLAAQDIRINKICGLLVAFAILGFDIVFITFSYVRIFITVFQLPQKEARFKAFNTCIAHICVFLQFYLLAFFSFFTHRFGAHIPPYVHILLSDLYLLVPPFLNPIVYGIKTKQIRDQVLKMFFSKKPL
In short: as §1

[15] = target: T14, UniProt Q8VH16
T14 sequence (whole entry): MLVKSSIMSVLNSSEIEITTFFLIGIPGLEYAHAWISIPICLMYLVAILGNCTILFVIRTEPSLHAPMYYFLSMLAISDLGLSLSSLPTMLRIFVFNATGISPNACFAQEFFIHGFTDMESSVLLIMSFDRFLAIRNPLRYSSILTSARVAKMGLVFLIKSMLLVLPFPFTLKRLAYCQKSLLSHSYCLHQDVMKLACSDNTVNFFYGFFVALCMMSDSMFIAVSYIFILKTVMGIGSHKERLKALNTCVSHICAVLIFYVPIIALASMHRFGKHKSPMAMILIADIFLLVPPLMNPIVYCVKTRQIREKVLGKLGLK
In short: as §1

[16] = target: T15, UniProt Q8VH21
T15 sequence (whole entry): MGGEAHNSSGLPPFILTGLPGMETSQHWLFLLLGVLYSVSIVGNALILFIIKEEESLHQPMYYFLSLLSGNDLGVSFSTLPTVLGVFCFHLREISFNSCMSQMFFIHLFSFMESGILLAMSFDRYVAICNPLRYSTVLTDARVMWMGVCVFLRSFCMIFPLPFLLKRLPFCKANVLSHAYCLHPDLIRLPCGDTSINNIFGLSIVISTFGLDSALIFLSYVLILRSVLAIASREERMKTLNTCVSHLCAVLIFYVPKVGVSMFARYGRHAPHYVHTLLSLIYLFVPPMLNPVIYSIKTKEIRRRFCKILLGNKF
In short: as §1

[17] = target: T16, UniProt Q924H8
T16 sequence (whole entry): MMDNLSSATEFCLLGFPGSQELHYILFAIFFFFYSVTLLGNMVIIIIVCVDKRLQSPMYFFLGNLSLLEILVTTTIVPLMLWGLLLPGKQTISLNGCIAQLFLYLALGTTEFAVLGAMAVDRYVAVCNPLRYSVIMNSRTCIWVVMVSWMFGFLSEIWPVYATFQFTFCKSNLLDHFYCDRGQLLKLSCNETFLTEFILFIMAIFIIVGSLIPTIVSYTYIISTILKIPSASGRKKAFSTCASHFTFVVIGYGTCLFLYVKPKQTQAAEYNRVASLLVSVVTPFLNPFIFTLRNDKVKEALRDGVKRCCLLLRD
In short: as §1
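Further: active if original authors judged signal statistically different from baseline.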

## CCCCOC(=O)C(C)OC(=O)CCC (stereo not drawn)
[1]
  odorant receptor agonist call: inactive
[2]
  odorant receptor agonist call: inactive
[3]
  odorant receptor agonist call: inactive
[4]
  odorant receptor agonist call: inactive
[5]
  odorant receptor agonist call: inactive
[6]
  odorant receptor agonist call: inactive
[7]
  odorant receptor agonist call: inactive
[8]
  odorant receptor agonist call: inactive
[9]
  odorant receptor agonist call: inactive

## CCCCCO
[1]
  odorant receptor agonist call: inactive
[2]
  odorant receptor agonist call: inactive
[3]
  odorant receptor agonist call: inactive
[4]
  odorant receptor agonist call: inactive
[5]
  odorant receptor agonist call: inactive
[10]
  odorant receptor agonist call: inactive
[6]
  odorant receptor agonist call: inactive
[11]
  odorant receptor agonist call: inactive
[12]
  odorant receptor agonist call: inactive
[7]
  odorant receptor agonist call: inactive
[8]
  odorant receptor agonist call: inactive
[9]
  odorant receptor agonist call: inactive
[13]
  odorant receptor agonist call: inactive
[14]
  odorant receptor agonist call: inactive

## CCc1ccccc1O
[3]
  odorant receptor agonist call: inactive
[4]
  odorant receptor agonist call: inactive
[15]
  odorant receptor agonist call: inactive
[6]
  odorant receptor agonist call: inactive
[16]
  odorant receptor agonist call: inactive
[17]
  odorant receptor agonist call: inactive

## CCC(C(=O)O)c1ccccc1 (stereo not drawn)
[1]
  odorant receptor agonist call: inactive
[2]
  odorant receptor agonist call: inactive
[3]
  odorant receptor agonist call: inactive
[4]
  odorant receptor agonist call: inactive
[5]
  odorant receptor agonist call: inactive
[6]
  odorant receptor agonist call: inactive
[7]
  odorant receptor agonist call: active
[8]
  odorant receptor agonist call: inactive
[9]
  odorant receptor agonist call: inactive
